pIC50: −log10 of the molar value.
What was measured:
WI-38 = test: Cytotoxicity against human WI-38 cells assessed as reduction in cell growth incubated for 72 hrs by MTT assay; assay type: cell-based; settings: WI-38, 72 h
How it was run: (§1)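 Log-phase cells seeded at 5 × 10³/well and grown 24 h, then exposed to graded compound concentrations for 72 h. MTT (5 mg/mL) added for 4 h; formazan dissolved in DMSO and absorbance read at 490 nm. IC50 calculated from growth inhibition; means ± SD of triplicate experiments.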

A549 = test: Antiproliferative activity against human A549 cells assessed as reduction in cell growth incubated for 72 hrs by MTT assay; assay type: functional, cell-based; settings: A549, 72 h; how it was run: as §1
HCT-116 = test: Antiproliferative activity against human HCT-116 cells assessed as reduction in cell growth incubated for 72 hrs by MTT assay; assay type: functional, cell-based; settings: HCT-116, 72 h; how it was run: as §1
HeLa = test: Antiproliferative activity against human HeLa cells assessed as reduction in cell growth incubated for 72 hrs by MTT assay; assay type: functional, cell-based; how it was run: as §1
HepG2 = test: Antiproliferative activity against human HepG2 cells assessed as reduction in cell growth incubated for 72 hrs by MTT assay; assay type: functional, cell-based; settings: HepG2, 72 h; how it was run: as §1
MCF7 = test: Antiproliferative activity against human MCF7 cells assessed as reduction in cell growth incubated for 72 hrs by MTT assay; assay type: functional, cell-based; settings: MCF7, 72 h; how it was run: as §1

| Structure (SMILES) | pIC50 (A549) | pIC50 (HCT-116) | pIC50 (HeLa) | pIC50 (HepG2) | pIC50 (MCF7) | pIC50 (WI-38) |
| --- | --- | --- | --- | --- | --- | --- |
| COc1ccc2c(N(CC(F)F)c3cc(OC)c(OC)c(OC)c3)n[nH]c2n1 | 5.62 | 6.33 | 6.77 | 4.73 | 4.66 | 5.77 |
| COc1ccc(/C=C\c2cc(OC)c(OC)c(OC)c2)cc1O [COMBRETASTATIN A4] | 7.24 | 7.54 | 8.30 | 6.55 | 7.47 | 4.50 |
| COc1ccc2c(N(c3cc(OC)c(OC)c(OC)c3)C3CCCC3)n[nH]c2n1 | 4.64 | 4.58 | 4.55 | < 4.30 | < 4.30 | 4.98 |
| COCCN(c1cc(OC)c(OC)c(OC)c1)c1n[nH]c2nc(OC)ccc12 | 4.50 | 5.44 | 5.75 | < 4.30 | 5.76 | 4.51 |

Further lines, with some results ahead:

| pIC50 (A549) | pIC50 (HCT-116) | pIC50 (HeLa) | pIC50 (HepG2) | pIC50 (MCF7) | Structure (SMILES) | pIC50 (WI-38) |
| --- | --- | --- | --- | --- | --- | --- |
| < 4.30 | < 4.30 | 4.67 | 4.61 | < 4.30 | COc1ccc2c(N(c3cc(OC)c(OC)c(OC)c3)C(C)C)n[nH]c2n1 | 5.22 |
| < 4.30 | 5.22 | 6.14 | 5.20 | 5.86 | CCCN(c1cc(OC)c(OC)c(OC)c1)c1n[nH]c2nc(OC)ccc12 | 5.52 |
| < 4.30 | < 4.30 | 6.23 | 5.60 | < 4.30 | COc1ccc2c(N(C)c3cc(OC)c(OC)c(OC)c3)nn(C)c2n1 | 4.64 |
| 4.69 | 5.66 | 6.74 | 5.26 | 5.63 | COc1ccc2c(N(CC3CC3)c3cc(OC)c(OC)c(OC)c3)n[nH]c2n1 | 5.89 |
| < 4.30 | < 4.30 | 4.65 | 4.41 | < 4.30 | COc1ccc2c(Nc3cc(OC)c(OC)c(OC)c3)nn(-c3ccccc3)c2n1 | 4.90 |

From ChEMBL document CHEMBL4680339, “Synthesis and bioevaluation of N-(3,4,5-trimethoxyphenyl)-1H-pyrazolo[3,4-b]pyridin-3-amines as tubulin polymerization inhibitors with anti-angiogenic effects” (Bioorg Med Chem, 2021)
